Data published in article PMC2862812 (Biochimica et biophysica acta, 2009).
Where no end group is shown, it is not given here.

assay: Tryptophan fluorescence of peptides in phosphate buffer without lipid; format: physicochemical; conditions: no lipid; from fluorescence and CD
Outline: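 7 μM peptide in buffer without liposomes, pH 8 or 4 (adjusted with dilute NaOH/HCl), temperature-controlled. Trp emission 310–450 nm, excitation 295 nm, slits 2–4/2 nm; CD spectra recorded in parallel.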

| Compound | State of the peptide in aqueous solution (solubility / aggregation) |
| --- | --- |
| AAEQNPIYWARYAEWLFTTPLLLLDLALLVDADEGT [D14E] | remain soluble and monomeric in solution |
| AAEQNPIYWARYADWLFTTPLLLLELALLVDADEGT [D25E] | remain soluble and monomeric in solution |
| CC[C@H](C)[C@H](NC(=O)[C@@H]1CCCN1C(=O)[C@H](CC(N)=O)NC(=O)[C@H](CCC(N)=O)NC(=O)[C@H](CCC(=O)O)NC(=O)[C@H](C)NC(=O)[C@H](C)N)C(=O)N[C@@H](Cc1ccc(O)cc1)C(=O)N[C@@H](Cc1c[nH]c2ccccc12)C(=O)N[C@@H](C)C(=O)N[C@@H](CCCNC(=N)N)C(=O)N[C@@H](Cc1ccc(O)cc1)C(=O)N[C@@H](C)C(=O)N[C@@H](CC(=O)O)C(=O)N[C@@H](Cc1c[nH]c2ccccc12)C(=O)N[C@@H](CC(C)C)C(=O)N[C@@H](Cc1ccccc1)C(=O)N[C@H](C(=O)N[C@H](C(=O)N1CCC[C@H]1C(=O)N[C@@H](CC(C)C)C(=O)N[C@@H](CC(C)C)C(=O)N[C@@H](CC(C)C)C(=O)N[C@@H](CC(C)C)C(=O)N[C@@H](CC(=O)O)C(=O)N[C@@H](CC(C)C)C(=O)N[C@@H](C)C(=O)N[C@@H](CC(C)C)C(=O)N[C@@H](CC(C)C)C(=O)N[C@H](C(=O)N[C@@H](CC(=O)O)C(=O)N[C@@H](C)C(=O)N[C@@H](CC(=O)O)C(=O)N[C@@H](CCC(=O)O)C(=O)NCC(=O)N[C@H](C(=O)O)[C@@H](C)O)C(C)C)[C@@H](C)O)[C@@H](C)O [WT, reference compound] | unfolded and monomeric |
| AAEQNPIYWARYADWLFTTPLLLLALALLVDADEGT [D25A] | probably, more aggregated in solution |
| AAEQNPIYWARYADWLFTDLPLLLLDLLALLVDADEGT [3D] | aggregated state of the peptide in solution even at low concentrations |
